Results from ChEMBL document CHEMBL1138362, “Dihydro-alkylthio-benzyl-oxopyrimidines as inhibitors of reverse transcriptase: synthesis and rationalization of the biological data on both wild-type enzyme and relevant clinical mutants” (J Med Chem, 2007).

Key:
[1] = system: Human immunodeficiency virus 1; assay: Antiviral activity against HIV1 with reverse transcriptase Y181C mutation in MT4 cells after 5 days by MTT method; type: functional, organism-based; conditions: Human immunodeficiency virus 1, MT4, 120 h
[2] = system: Human immunodeficiency virus 1 [K103N]; assay: Antiviral activity against HIV1 reverse transcriptase K103N mutant
[3] = system: Human immunodeficiency virus 1; assay: Antiviral activity against HIV1 with reverse transcriptase K103N mutation in MT4 cells after 5 days by MTT method; type: functional, organism-based; conditions: Human immunodeficiency virus 1, MT4, 120 h
Outline: (§1)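 MT-4 cells from the NIH AIDS Reagent Program were infected with mutant HIV-1 (K103N or Y188L, from the MRC Centralised Facility) in the presence of graded drug concentrations. Mock-infected cells were used for cytotoxicity. Viable cells were counted by MTT colorimetry at day 5 post-infection.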

[4] = system: Human immunodeficiency virus 1; assay: Antiviral activity against HIV1 with reverse transcriptase Y188L mutation in MT4 cells after 5 days by MTT method; type: functional, organism-based; conditions: Human immunodeficiency virus 1, MT4, 120 h; outline: as §1
[5] = system: Human immunodeficiency virus 1; assay: Antiviral activity against wild type HIV1 NL4-3 in MT4 cells after 5 days by MTT method; type: functional, organism-based; conditions: Human immunodeficiency virus 1, NL4-3, MT4, 120 h
Outline: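 MT-4 lymphoid cells, infected with HIV-1 or mock-infected (for cytotoxicity), held with a range of drug concentrations; viable cells scored at day 5 post-infection by tetrazolium (MTT) colorimetry.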

[6] = biological target: Human immunodeficiency virus type 1 reverse transcriptase (Human immunodeficiency virus 1) (UniProt Q72547); assay: Antiviral activity against wild type HIV1 reverse transcriptase
[7] = system: Human immunodeficiency virus type 1 reverse transcriptase (Human immunodeficiency virus 1), Q72547 [Y181I]; assay: Antiviral activity against HIV1 reverse transcriptase Y181I mutant

Row | Structure (SMILES) | EC50 [1] | ID50 [2] | EC50 [3] | EC50 [4] | EC50 [5] | ID50 [6] | ID50 [7]
1 | Cc1c(Cc2c(Cl)cccc2Cl)nc(S/C=C/c2ccc(F)cc2)[nH]c1=O | > 59.4 µM | > 20 µM | 11.9 µM | > 59.4 µM | > 59400 nM | > 20 µM | > 20 µM
2 | Cc1c(Cc2c(F)cccc2F)nc(SC/C=C/c2ccc([N+](=O)[O-])cc2)[nH]c1=O | > 11.7 µM | > 20 µM | > 11.7 µM | > 11.7 µM | 260 nM | 11.9 µM | > 20 µM
3 | COc1ccc(C#CCSc2nc(C(C)c3c(Cl)cccc3Cl)c(C)c(=O)[nH]2)cc1 (centres undefined) | 33.5 µM | > 20 µM | > 54.5 µM | 24.8 µM | 500 nM | 0.005 µM | > 20 µM
4 | COc1ccc(CCCSc2nc(C(C)c3c(Cl)cccc3Cl)c(C)c(=O)[nH]2)cc1 (centres undefined) | 0.24 µM | > 20 µM | 0.82 µM | 0.28 µM | 0.2 nM | 9.76 µM | > 20 µM
5 | CCc1c(Cc2c(F)cccc2F)nc(SCc2ccc([N+](=O)[O-])cc2)[nH]c1=O | 2.13 µM | > 20 µM | 10.6 µM | > 60 µM | 74 nM | 0.07 µM | > 20 µM
6 | COc1ccc(CSc2nc(C(C)c3c(F)cccc3F)c(C)c(=O)[nH]2)cc1 (centres undefined) | 0.3 µM | 45 µM | 0.55 µM | 0.95 µM | 0.025 nM | 0.003 µM | > 20 µM
7 | Cc1c(Cc2c(Cl)cccc2Cl)nc(SC/C=C/c2ccc(N(C)C)cc2)[nH]c1=O | > 54.4 µM | > 20 µM | > 54.4 µM | > 54.4 µM | > 54400 nM | 0.778 µM | > 20 µM
8 | CCc1c(Cc2c(Cl)cccc2Cl)nc(SCc2ccc([N+](=O)[O-])cc2)[nH]c1=O | 1.58 µM | > 20 µM | > 55.6 µM | > 55.6 µM | 66.6 nM | 0.075 µM | > 20 µM
9 | CCc1c(Cc2c(Cl)cccc2Cl)nc(SC/C=C/c2ccc(C#N)cc2)[nH]c1=O | – | > 20 µM | > 54.8 µM | > 54.8 µM | 1730 nM | 0.188 µM | > 20 µM
10 | Cc1c(C(C)c2c(F)cccc2F)nc(SC/C=C/c2ccc([N+](=O)[O-])cc2)[nH]c1=O (centres undefined) | > 11.3 µM | > 20 µM | > 11.3 µM | > 11.3 µM | 140 nM | 0.283 µM | > 20 µM
11 | CCC(c1nc(SCc2ccc(OC)cc2)[nH]c(=O)c1C)c1c(F)cccc1F (centres undefined) | 5.02 µM | > 20 µM | 6.13 µM | 1.46 µM | 1.9 nM | 0.047 µM | > 20 µM
12 | CCc1c(C(C)c2c(F)cccc2F)nc(SCCOCc2ccc(OC)cc2)[nH]c1=O (centres undefined) | > 54.4 µM | > 20 µM | > 54.4 µM | > 54.4 µM | 3890 nM | 0.741 µM | 0.27 µM
13 | CCc1c(Cc2c(Cl)cccc2Cl)nc(SC/C=C/c2ccc([N+](=O)[O-])cc2)[nH]c1=O | 4.2 µM | > 20 µM | > 32.1 µM | > 32.1 µM | 610 nM | 2.5 µM | > 20 µM
14 | Cc1c(Cc2ccc(C#N)cc2)nc(SCc2ccc(C#N)cc2)[nH]c1=O | > 67.2 µM | > 20 µM | > 67.2 µM | > 67.2 µM | > 67200 nM | > 20 µM | > 20 µM
15 | Cc1c(Cc2ccc(C#N)cc2)nc(SCc2ccc([N+](=O)[O-])cc2)[nH]c1=O | > 26.4 µM | > 20 µM | > 26.4 µM | > 26.4 µM | > 26400 nM | > 20 µM | > 20 µM
16 | COc1ccc(CCSc2nc(Cc3c(F)cccc3F)c(C)c(=O)[nH]2)cc1 | 6.34 µM | 3.5 µM | 4.13 µM | 8.53 µM | 4.9 nM | 0.029 µM | > 20 µM
17 | CCc1c(C(C)c2c(F)cccc2F)nc(SC/C=C/c2ccc([N+](=O)[O-])cc2)[nH]c1=O (centres undefined) | > 5.75 µM | > 20 µM | > 5.75 µM | 1.94 µM | 0.4 nM | 0.009 µM | > 20 µM
18 | CCc1c(Cc2c(Cl)cccc2Cl)nc(SCc2ccc(OC)cc2)[nH]c1=O | 0.83 µM | 7.6 µM | 6.99 µM | > 57.5 µM | 2.2 nM | 0.032 µM | > 20 µM
19 | Cc1c(Cc2c(Cl)cccc2Cl)nc(SC/C=C/c2ccc([N+](=O)[O-])cc2)[nH]c1=O | > 10.8 µM | > 20 µM | > 10.8 µM | > 10.8 µM | > 10800 nM | 3.81 µM | > 20 µM

Row | Structure (SMILES) | EC50 [1] | ID50 [2] | EC50 [3] | EC50 [4] | EC50 [5] | ID50 [6] | ID50 [7]
20 | COc1ccc(CSc2nc(C(C)c3c(Cl)cccc3Cl)c(C)c(=O)[nH]2)cc1 (centres undefined) | 1.73 µM | > 20 µM | 6.72 µM | – | 1.1 nM | 0.77 µM | > 20 µM
21 | Cc1c(C(C)c2c(F)cccc2F)nc(SCc2ccc([N+](=O)[O-])cc2)[nH]c1=O (centres undefined) | 0.44 µM | 0.6 µM | 0.66 µM | 0.22 µM | 3.3 nM | 0.03 µM | > 20 µM
22 | CCc1c(Cc2c(F)cccc2F)nc(SCc2ccc(OC)cc2)[nH]c1=O | 1.45 µM | > 20 µM | 10.3 µM | > 62.2 µM | 12 nM | 0.03 µM | > 20 µM
23 | Cc1c(C(C)c2c(Cl)cccc2Cl)nc(SCc2ccc([N+](=O)[O-])cc2)[nH]c1=O (centres undefined) | 7.15 µM | > 20 µM | 6.22 µM | 9.95 µM | 19 nM | 0.408 µM | > 20 µM
24 | CC(=O)Oc1ccc(CSc2nc(Cc3c(Cl)cccc3Cl)c(C)c(=O)[nH]2)cc1 | 8.64 µM | > 20 µM | > 55.7 µM | > 55.7 µM | 127 nM | 0.085 µM | > 20 µM
25 | CCCCc1ccc(CSc2nc(Cc3ccc(C#N)cc3)c(C)c(=O)[nH]2)cc1 | > 79.9 µM | > 20 µM | > 79.9 µM | > 79.9 µM | 4570 nM | > 20 µM | > 20 µM
26 | Cc1c(C(C)c2c(Cl)cccc2Cl)nc(SC/C=C/c2ccc([N+](=O)[O-])cc2)[nH]c1=O (centres undefined) | > 41 µM | > 20 µM | > 41 µM | > 41 µM | 480 nM | 0.102 µM | > 20 µM
27 | CCc1c(Cc2c(Cl)cccc2Cl)nc(SC/C=C/c2ccc(OC)cc2)[nH]c1=O | > 0.19 µM | > 20 µM | > 0.19 µM | > 0.19 µM | 1.5 nM | 0.056 µM | > 20 µM
28 | Cc1c(Cc2c(F)cccc2F)nc(SCC(=O)c2ccc([N+](=O)[O-])cc2)[nH]c1=O | 4.18 µM | > 20 µM | > 58 µM | > 58 µM | 370 nM | 0.95 µM | > 20 µM
29 | COc1ccc(COCCSc2nc(C(C)c3c(F)cccc3F)c(C)c(=O)[nH]2)cc1 (centres undefined) | 0.65 µM | 9.94 µM | 0.92 µM | 0.32 µM | 1.1 nM | 0.0082 µM | > 20 µM
30 | COc1ccc(/C=C/CSc2nc(Cc3c(Cl)cccc3Cl)c(C)c(=O)[nH]2)cc1 | > 0.96 µM | 9 µM | > 0.96 µM | > 0.96 µM | 15 nM | 0.007 µM | > 20 µM
31 | CCc1c(Cc2c(Cl)cccc2Cl)nc(SCCc2ccc(OC)cc2)[nH]c1=O | 3.85 µM | > 20 µM | 6.81 µM | > 11.1 µM | 1.3 nM | 0.07 µM | > 20 µM
32 | Cc1c(Cc2c(F)cccc2F)nc(SCC(=O)c2ccc(Cl)cc2)[nH]c1=O | 3.69 µM | > 20 µM | > 59.5 µM | > 59.5 µM | 3760 nM | 7.5 µM | > 20 µM
33 | CCOc1ccc(CSc2nc(Cc3c(F)cccc3F)c(C)c(=O)[nH]2)cc1 | 1.19 µM | > 20 µM | > 62.2 µM | > 62.2 µM | 370 nM | 0.8 µM | > 20 µM
34 | CC(=O)Oc1ccc(CSc2nc(Cc3c(F)cccc3F)c(C)c(=O)[nH]2)cc1 | > 60.1 µM | > 20 µM | > 60.1 µM | > 60.1 µM | 22900 nM | 48 µM | > 20 µM
35 | COc1ccc(COCCSc2nc(Cc3c(F)cccc3F)c(C)c(=O)[nH]2)cc1 | > 55.9 µM | > 20 µM | > 55.9 µM | > 55.9 µM | 1200 nM | 0.197 µM | > 20 µM
36 | Cc1c(C(C)c2c(Cl)cccc2Cl)nc(SCc2ccc(C#N)cc2)[nH]c1=O (centres undefined) | – | > 20 µM | 11.6 µM | – | 160 nM | 0.02 µM | > 20 µM
37 | COc1ccc(C#CCSc2nc(Cc3c(Cl)cccc3Cl)c(C)c(=O)[nH]2)cc1 | – | > 20 µM | > 56.2 µM | > 56.2 µM | 2470 nM | 0.01 µM | > 20 µM
